Measurements of several laboratories.
Lines come from different studies, so protocols differ.
Target: Serine/threonine-protein kinase VRK2 (VRK2, Homo sapiens, UniProt Q86Y07)

FC(F)(F)Oc1cccc(-c2cnc3ccc(-c4ccncc4)nn23)c1 — remaining binding (binding, competition with immobilised ligand; 5 µM): 75%
Cc1noc([C@H]2C[C@@H](c3ccc(C(F)(F)F)cc3)CN(C(=O)N3CCS(=O)(=O)C3)C2)n1 — remaining binding (cell-free assay, competition with immobilised ligand; 1 µM): 91%
CN(C)c1nccc(-c2cnc3ncccn23)n1 — remaining binding (binding; 1 µM): 64%
C[C@H](c1ccnc(Nc2nc3ccc(-c4cc(N(C)C)ncn4)cc3[nH]2)c1)N1CCN(C(=O)CC(F)(F)F)CC1 — remaining binding (cell-free assay, competition with immobilised ligand; 0.1 µM): 94%
CN(c1nccc(-c2cnn3ncccc23)n1)C1CC1 — remaining binding (binding; 1 µM): 100%
Cc1cnc(Nc2ccc(C(=O)N3CCC(N4CCCC4)CC3)cc2)nc1-c1cc2ccccc2s1 — remaining binding (binding, competition with immobilised ligand; 1 µM): 81%
O=C(NCC1CCOCC1)c1n[nH]cc1NC(=O)c1c(F)cccc1F — remaining binding (binding, competition with immobilised ligand; 1 µM): 100%
CCN1CCN(Cc2ccc(C(=O)Nc3ccc(C)c(Oc4ccc5c(c4)CC(=O)N5)c3)cc2C(F)(F)F)CC1 — remaining binding (binding, competition with immobilised ligand; 1 µM): 100%
CNC(=O)Nc1ccc2c(c1)CC[C@@]21OC(=O)N(CC(=O)N(Cc2ccc(F)cc2)[C@@H](C)C(F)(F)F)C1=O — remaining binding (cell-free assay, competition with immobilised ligand; 1 µM): 91%
N[C@@H]1CCN(c2nccc(-c3cnn4ncccc34)n2)C1 — remaining binding (binding; 1 µM): 100%
O=C(NCCCN1CCOCC1)c1ccc(Nc2nccc(-c3cc4ccccc4s3)n2)cc1 — remaining binding (binding, competition with immobilised ligand; 1 µM): 100%
O=C(NCCCC1CCCCC1)c1ccc(CNC(=O)c2cnn(-c3ccccc3)c2C(F)(F)F)cc1 — remaining binding (cell-free assay, competition with immobilised ligand; 0.1 µM): 100%
O=C(c1ccc(Nc2ncc(Cl)c(-c3ccc(Cl)s3)n2)cc1)N1CCC(N2CCCC2)CC1 — remaining binding (binding, competition with immobilised ligand; 1 µM): 56%
COc1ccnn2ncc(-c3ccnc(N(C)C)n3)c12 — remaining binding (binding; 1 µM): 100%
CNC(=O)Nc1ccc2c(c1)[C@@]1(CC2)OC(=O)N(CC(=O)N(Cc2ccc(F)cc2)[C@@H](C)C(F)(F)F)C1=O — remaining binding (cell-free assay, competition with immobilised ligand; 1 µM): 97%
COc1ncc2cc3ccccc3nc2c1C#N — remaining binding (cell-free assay, competition with immobilised ligand; 5 µM): 98%
CN(C)c1ncc(F)c(-c2cnn3ncccc23)n1 — remaining binding (binding; 1 µM): 100%
COc1cnc(Nc2cccc(S(N)(=O)=O)c2)nc1N1CCN(c2ccccc2)C(=O)C1 — remaining binding (binding, competition with immobilised ligand; 1 µM): 89%
C[C@@H]1CCN(c2nccc(-c3cnn4ncccc34)n2)C1 — remaining binding (binding; 1 µM): 82%
NS(=O)(=O)c1cc(NC(=O)Cc2ccccc2)ccc1Oc1cccc(Cl)c1 — remaining binding (cell-free assay, competition with immobilised ligand; 1 µM): 100%
c1cnn2ncc(-c3ccnc(N4CCC45COC5)n3)c2c1 — remaining binding (binding; 1 µM): 74%
CCCCN(CCCC)C(=O)CN1C[C@@H](c2cc(OC)c3c(c2)OCO3)[C@H](C(=O)O)[C@H]1CC(C)(C)CCC — remaining binding (cell-free assay, competition with immobilised ligand; 1 µM): 95.4%
